Assay results as given in ChEMBL document CHEMBL1150569, “Three new furan derivatives and a new fatty acid from a Taiwanese marine sponge Plakortis simplex” (J Nat Prod, 2001).
Values after ≈ are worked out from the molar mass of the structure shown.

How the values were obtained:
[1] = Cytotoxicity against human COLO250 cells; format: functional, cell-based
Method in brief: (§1)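 In vitro cytotoxicity against human tumor cells: COLO-250 colon carcinoma cells and KB-16 nasopharyngeal carcinoma cells. Activity expressed as IC50 in µg/mL.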

[2] = Cytotoxicity against human KB16 cells; format: functional, cell-based; method in brief: as §1
[3] = Homo sapiens, KB16, read-out: IC50

| Compound | IC50 [1] | IC50 ([2]; kb16) | IC50 ([1]; Homo sapiens, read-out: IC50) [µg/mL] | IC50 [2, 3] [µg/mL] |
| --- | --- | --- | --- | --- |
| COC(=O)C[C@@H]1C=CC(=O)O1 | Not Active | Not Active |  |  |
| CCCCCCCCCCCCCCCCC(=O)/C=C/C1OC1C(=O)O (stereo not drawn) [PLAKORTIC ACID] | Not Active | Not Active |  |  |
| CCCCCCCCCCCCCCCC[C@@]1(OC)C=C[C@H](CC(=O)OC)OO1 | Not Active | Not Active |  |  |
| CCCCC(CCC=O)CCCCCCCc1ccc(CC(=O)OC)o1 (stereo not drawn) [PLAKORSIN C] | Not Active | Not Active |  |  |
| CCCCCCCCCCCCCCCCc1ccc(CC(=O)O)o1 [PLAKORSIN B] |  |  | 0.28 (≈ 0.799 µM) | 3.43 (≈ 9.78 µM) |
| CCCCCCCCCCCCCCCC[C@@]1(OC)C=C[C@@H](CC(=O)OC)OO1 [CHONDRILLIN] | Not Active |  |  | 0.74 (≈ 1.79 µM) |
| COC(=O)/C=C\C=C/C(=O)O | Not Active | Not Active |  |  |
| COC(=O)CCC(=O)CC(=O)OC | Not Active | Not Active |  |  |
| CCCCCCCCCCCCCCCCc1ccc(CC(=O)OC)o1 [PLAKORSIN A] | Not Active | Not Active |  |  |
